Measurements: ChEMBL document CHEMBL1124663, “Design, synthesis, antineoplastic activity, and chemical properties of bis(carbamate) derivatives of 4,5-bis(hydroxymethyl)imidazole” (J Med Chem, 1989)

How the values were obtained:
[1] = tested on: Mus musculus; assay: Ability of 100 mg/kg of compound to kill M5076 tumor cells in mice is expressed as the log of the tumor cell population at the onset of treatment minus the log of the tumor cell population at the end of treatment; format: functional
Summary of the method: (§1)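 M5076 sarcoma, 10^6 cells ip on day 0 in B6C3F1 mice. Drug given ip as a fresh saline suspension every fourth day (days 1, 5, 9, 13). % T/C is median survival of treated versus control mice, counting long-term survivors. Cures are 60-day survivors. Log cell kill is derived from this.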

[2] = tested on: Mus musculus; assay: Body weight difference (BWD) of test animals administered with 50 mg/kg compound is determined on day 14 for M5076 minus 1 tumor cells; format: functional
Summary of the method: (§2)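 M5076 sarcoma: 10^6 cells inoculated ip on day 0 in B6C3F1 mice. Fresh saline suspension dosed ip every fourth day, on days 1, 5, 9 and 13. Body weight difference in g (treated minus control) taken as day 14 minus day 1. Ten mice per group.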

[3] = tested on: Mus musculus; assay: The […] for M5076 minus 1 tumor cells of test animals dosed with 50 mg/kg of compound; 10/10; format: functional
Summary of the method: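 M5076 sarcoma, 10^6 cells, inoculated ip into B6C3F1 mice on day 0. Fresh saline suspension given ip every fourth day (days 1, 5, 9, 13). Toxicity survivors were scored on day 5 as survivors over initial group. Body-weight difference was day 14 minus day 1.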

[4] = tested on: Mus musculus; assay: The toxicity day was evaluated […] for MX-1 tumor cells of test animals dosed with 100 mg/kg of compound; 6/6; format: functional
Summary of the method: (§3)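 Human MX-1 mammary xenograft, a 1 mm3 (0.5 mg) tumor fragment implanted under the renal capsule of NCR-nu mice on day 0. Drug given ip as a fresh saline suspension on days 1, 5 and 9. Tumor size is assessed on day 11. A negative % T/C is percent shrinkage relative to the initial implant. Survivors in the toxicity group are […].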

[5] = tested on: Mus musculus; assay: Toxicity day evaluation was carried out on day 5 for animal dosed with 25 mg/kg compound; 6/6; format: organism-based; design: dose 25 mg/kg; details: in vivo
[6] = tested on: Mus musculus; assay: The percent of the median survival time of test mice compared to control mice is % T/C. It is determined for mice administered with 25 mg/kg compound on day 0 for LOX 1 tumor cells.; format: functional; details: route intraperitoneal
[7] = tested on: Mus musculus; assay: Body Weight Difference (BWD) of test animals administered with 6.25 mg/kg compound is determined on day 5 for P388 tumor cells; format: functional
Summary of the method: (§4)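 P388 leukaemia: about 10^6 cells in ascitic fluid inoculated ip on day 0 (CD2F1 mice). Compound given ip in normal saline as a freshly prepared solution or suspension, once daily on days 1–5. Treated-minus-control body weight difference in g, taken as day 5 minus day 1 weight. Groups of six.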

[8] = tested on: Mus musculus; assay: Body weight difference (BWD) of test animals administered with 25 mg/kg compound is determined on day 10 for LOX tumor cells.
[9] = tested on: Mus musculus; assay: Body weight difference (BWD) of test animals administered with 12.5 mg/kg compound is determined on day 5 for L1210 tumor cells; format: functional
Summary of the method: (§5)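 L1210 leukaemia: 10^5 cells implanted ip on day 0 in mice. Freshly prepared saline suspension given ip once daily on days 1–5. Body weight difference in g (treated minus control) taken as day 5 minus day 1. Six animals per dose.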

[10] = tested on: Mus musculus; assay: The percent of the median survival time of test mice compared to control mice, administered with 100 mg/kg compound on day 14 for M5076 minus 1 tumor cells; format: functional; summary of the method: as §1
[11] = tested on: Mus musculus; assay: Ability of 50 mg/kg of compound to kill M5076 tumor cells in mice is expressed as the log of the tumor cell population at the onset of treatment minus the log of the tumor cell population at the end of treatment; format: functional; summary of the method: as §1
[12] = tested on: Mus musculus; assay: The percent of the median survival time of test mice compared to control mice, administered with 50 mg/kg compound on day 14 for M5076 minus 1 tumor cells; format: functional; summary of the method: as §1
[13] = tested on: Mus musculus; assay: Toxicity day evaluation was carried out on day 5 for animal dosed with 100 mg/kg compound; 6/6; format: organism-based; design: dose 100 mg/kg; details: in vivo
[14] = tested on: Mus musculus; assay: The percent of the median survival time of test mice compared to control mice is % T/C which refers to tumor size in this case. It is determined for mice administered with 60 mg/kg compound on day 11 for MX-1 tumor cells; format: functional; details: route intraperitoneal; summary of the method: as §3
[15] = tested on: Mus musculus; assay: The percent of the median survival time of test mice compared to control mice, administered with 50 mg/kg compound on day 5 for L1210 tumor cells; format: functional
Summary of the method: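 L1210 leukemia, 10^5 cells implanted ip on day 0. Drug given ip daily on days 1-5 as a saline suspension freshly prepared before each injection. Read-out is median survival of treated versus control mice (% T/C), and log cell kill is derived from it.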

[16] = tested on: Mus musculus; assay: Ability of 25 mg/kg of compound to kill M5076 tumor cells in mice is expressed as the log of the tumor cell population at the onset of treatment minus the log of the tumor cell population at the end of treatment; format: functional; summary of the method: as §1
[17] = tested on: Mus musculus; assay: The toxicity day was evaluated on day 5 for L1210 tumor cells of test animals dosed with 200 mg/kg of compound; 0/6; format: functional
Summary of the method: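 L1210 leukaemia, 10^5 cells, implanted ip on day 0. Freshly prepared saline suspension dosed ip daily on days 1-5. Toxicity evaluated on day 5 as survivors over animals in the initial test group.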

[18] = tested on: Mus musculus; assay: The percent of the median survival time of test mice compared to control mice is % T/C. It is determined for mice administered with 100 mg/kg compound on day 0 for LOX 1 tumor cells.; format: functional; details: route intraperitoneal
[19] = tested on: Mus musculus; assay: The percent of the median survival time of test mice compared to control mice is % T/C. It is determined for mice administered with 50 mg/kg compound on day 0 for LOX 1 tumor cells.; format: functional; details: route intraperitoneal
[20] = tested on: Mus musculus; assay: Body weight difference (BWD) of test animals administered with 60 mg/kg compound is determined on […] tumor cells; format: functional
Summary of the method: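 MX-1 human mammary xenograft: solid tumour fragment (1 mm3, 0.5 mg) placed as a subrenal capsule implant on day 0 in NCR-nu mice. Fresh saline suspension dosed ip on days 1, 5 and 9. Body weight difference in g (treated minus control) recorded. Assay evaluated on day 11. Six mice per group.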

[21] = tested on: Mus musculus; assay: Toxicity day evaluation was carried out on day 5 for animal dosed with 12.5 mg/kg compound; 6/6; format: organism-based; design: dose 12.5 mg/kg; details: in vivo
[22] = tested on: Mus musculus; assay: Body weight difference (BWD) of test animals administered with 100 mg/kg compound is determined on day 5 for L1210 tumor cells; format: functional; summary of the method: as §5
[23] = tested on: Mus musculus; assay: Body weight difference (BWD) of test animals administered with 25 mg/kg compound is determined on day 5 for L1210 tumor cells; format: functional; summary of the method: as §5
[24] = tested on: Mus musculus; assay: The toxicity day was evaluated on day 11 for MX-1 tumor cells of test animals dosed with 60 mg/kg of compound; 6/6; format: functional
Summary of the method: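 Human MX-1 mammary tumour (1 mm3, 0.5 mg) implanted under the renal capsule of NCR-nu mice on day 0. Drug was given ip as a freshly made saline suspension on days 1, 5 and 9. Readout is survivors over initial group size.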

[25] = tested on: Mus musculus; assay: Body Weight Difference (BWD) of test animals administered with 25 mg/kg compound is determined on day 5 for P388 tumor cells; format: functional; summary of the method: as §4
[26] = tested on: Mus musculus; assay: Body weight difference (BWD) of test animals administered with 100 mg/kg compound is determined on day 14 for M5076 minus 1 tumor cells; format: functional; summary of the method: as §2

With `CNC(=O)OCc1nc(SC)n(C)c1COC(=O)NC` the KE [1] was -0.34, the BWD [2] was -0.7 g and the “Survivors / animals tested” value [3] was 10. The “Survivors / animals tested” value [4] was 6, the “Survivors / animals tested” value [5] was 6 and the T/C [6] was 219%. For the same molecule, the BWD [7] was -0.7 g, the BWD [8] was -3 g and the BWD [9] was -0.2 g. For the same molecule, the T/C [10] was 151%, the KE [11] was -1.63 and the T/C [12] was 119%. For the same molecule, the “Survivors / animals tested” value [13] was 6, the T/C [14] was -91% and the T/C [15] was 124%. The KE [16] was -1.51, the “Survivors / animals tested” value [17] was 0 and the T/C [18] was 365%. The T/C [19] was 231%, the BWD [20] was -1.9 g and the “Survivors / animals tested” value [21] was 6. For the same molecule, the BWD [22] was -1.9 g, the BWD [23] was 0 g and the “Survivors / animals tested” value [24] was 6. The BWD [25] was -1.4 g and the BWD [26] was -1.2 g.
